Experimental data from ChEMBL document CHEMBL1158756, “Hassallidin A, a glycosylated lipopeptide with antifungal activity from the cyanobacterium Hassallia sp” (2005).
The source made the active and inactive calls. Positions of bridges follow the written chain, without caps; N, C: chain ends. Non-standard residues stand in square brackets, D forms with d. Residues, ends and D or L forms follow the SMILES beside them. *: point of attachment. X2 = OC[C@H]1O[C@@H](*)[C@@H](O)[C@@H](O)[C@@H]1O; NMeT = CN[C@H](C(=O)O)[C@@H](C)O; X1 = CCCCCCCCCCCC(O)C(O)C(=O)*; Dhb = C/C=C(\N)C(=O)O

Experiments:
[1] = test system: Aspergillus niger; assay: Antifungal activity against Aspergillus niger at 10 ug by disk diffusion assay; type: functional, organism-based
How it was run: (§1)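 Disk diffusion on malt agar plates; each disk carried 10 µg in 30 µL of 50% MeOH.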

[2] = test system: Aspergillus fumigatus; assay: Antifungal activity against Aspergillus fumigatus at 10 ug by disk diffusion assay; type: functional, organism-based; how it was run: as §1
[3] = test system: Bacillus subtilis; assay: Antimicrobial activity against Bacillus subtilis at 10 ug by disk diffusion assay; type: functional, organism-based
How it was run: (§2)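 Disk diffusion on LB-agar plates; each disk carried 10 µg in 30 µL of 50% MeOH.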

[4] = test system: Streptomyces; assay: Antimicrobial activity against Streptomyces versicolor at 10 ug by disk diffusion assay; type: functional, organism-based; how it was run: as §2
[5] = test system: Penicillium sp.; assay: Antifungal activity against Penicillium sp. at 10 ug by disk diffusion assay; type: functional, organism-based; how it was run: as §1
[6] = test system: Nakaseomyces glabratus; assay: Antifungal activity against Candida glabrata at 10 ug by disk diffusion assay; type: functional, organism-based; how it was run: as §1
[7] = test system: Fusarium sambucinum; assay: Antifungal activity against Fusarium sambucinum at 10 ug by disk diffusion assay; type: functional, organism-based; how it was run: as §1
[8] = test system: Ustilago maydis; assay: Antifungal activity against Ustilago maydis at 10 ug by disk diffusion assay; type: functional, organism-based; conditions: Mycosarcoma maydis; how it was run: as §1
[9] = test system: Aspergillus fumigatus; assay: Antifungal activity against Aspergillus fumigatus after 48 hrs; type: functional
How it was run: (§3)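 Broth microdilution in RPMI-1640; each well held 240 µL medium, 10 µL inoculum (prepared per NCCLS guidelines) and 50 µL of test solution in 50% MeOH. The test solution was a 2-fold series from a 92 µg/mL stock, 4.6 down to 0.14 µg per 50 µL. A drug-free well served as control. Incubation at 35 °C, 24 h for C. albicans and 48 h for A. fumigatus. Growth was read as OD595. MIC was the highest dilution well free from growth. Run in triplicate.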

[10] = test system: Candida albicans; assay: Antifungal activity against Candida albicans at 10 ug by disk diffusion assay; type: functional, organism-based; how it was run: as §1
[11] = test system: Escherichia coli; assay: Antimicrobial activity against Escherichia coli at 10 ug by disk diffusion assay; type: functional, organism-based; how it was run: as §2
[12] = test system: Candida albicans; assay: Antifungal activity against Candida albicans after 24 hrs; type: functional; how it was run: as §3

C/C=C1\NC(=O)[C@H](Cc2ccc(O)cc2)NC(=O)[C@H]([C@@H](C)O)NC(=O)[C@@H](NC(=O)[C@@H](NC(=O)C(O)C(O)CCCCCCCCCCC)[C@@H](C)O)[C@@H](C)OC(=O)[C@H](CCC(N)=O)NC(=O)[C@H]([C@@H](C)O[C@@H]2O[C@H](CO)[C@@H](O)[C@H](O)[C@@H]2O)N(C)C(=O)CNC(=O)[C@H](CCC(N)=O)NC1=O (some centres not stated) [HASSALLIDIN A] (X1-TTTY[Dhb]QG[NMeT](X2)Q; ester 2-C)
active: Activity [1] | Activity [2] | Activity [5] | Activity [6] | Activity [7] | Activity [8] | Activity [10]
4.8 µg/mL: MIC [9] | MIC [12]
inactive: Activity [3] | Activity [4] | Activity [11]
